This passage reports IC50 results from ChEMBL document CHEMBL1131544, “Synthesis and antioxidant activity of novel amphipathic derivatives of tea polyphenol” (Bioorg Med Chem Lett, 1998).

Holding throughout (format): functional
The nature of assay [1]: Inhibitory activity against lipid peroxidation of egg-phosphatidylcholine (PC) liposome caused by water-soluble radical initiator [2,2'-azobis(2-amidinopropane) dihydrochloride] (AAPH); strongly aggregated and precipitated the lipids, hence not eva luated. The procedure, abridged:
(§1)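 Egg PC liposome peroxidation driven by water-soluble initiator AAPH (0.21 M aqueous stock, 150 µl) with sample in DMSO; 37°C for 20 min, capped tube. TBA reagent (0.375% TBA, 15% TCA, 0.25 N HCl) added, 100°C 15 min, cooled, spun; thiobarbituric acid reactive substances measured at 535 nm to give IC50.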

A short description of assay [2]: Inhibitory activity against lipid peroxidation of egg-phosphatidylcholine (PC) liposome caused by water-soluble radical initiator [2,2'-azobis(2-amidinopropane) dihydrochloride] (AAPH). The method, boiled down:
as §1

A short description of assay [3]: Inhibitory activity against lipid peroxidation of egg-phosphatidylcholine (PC) liposome caused by lipid-soluble radical initiator [2,2'-azobis(2,4- dimethylvaleronitrile] (AMVN). The procedure, abridged:
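Egg PC liposomes (0.65 ml) incubated with sample in DMSO plus AMVN (8 mM DMSO stock) and water, 37°C, 20 min, capped tube. Stopped with thiobarbituric acid/trichloroacetic acid/HCl, heated 100°C 15 min, ice-cooled, centrifuged; TBARS in supernatant read at 535 nm. IC50 against lipid peroxidation.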

What is called IC50 is the concentration at which inhibition is half-maximal. Higher therefore signals weaker potency. `CCCCCCCCCCCCCCCCCCSCc1c(O)c(CSCCCCCCCCCCCCCCCCCC)c2c(c1O)C[C@@H](OC(=O)c1cc(O)c(O)c(O)c1)[C@@H](c1cc(O)c(O)c(O)c1)O2`: the IC50 result in assay [1] was “No effect”.

As to `C=CCSCc1c(O)c(CSCC=C)c2c(c1O)C[C@@H](OC(=O)c1cc(O)c(O)c(O)c1)[C@@H](c1cc(O)c(O)c(O)c1)O2`, the values for the IC50 in assay [2] and in assay [3] were 11.6 µM and above 500 µM, respectively.

Regarding `O=C(O[C@H]1[C@@H](c2cc(O)c(O)c(O)c2)Oc2cc(O)cc(O)c2[C@@H]1SCCO)c1cc(O)c(O)c(O)c1`, the IC50 in assay [2] is 20.5 µM; in assay [3], above 500 µM.

With `CCCCCCCCSCc1c(O)c(CSCCCCCCCC)c2c(c1O)[C@H](SCCO)[C@@H](OC(=O)c1cc(O)c(O)c(O)c1)[C@@H](c1cc(O)c(O)c(O)c1)O2`, the figures for the IC50 in assay [2] and in assay [3] were 8.8 µM and 60.8 µM, respectively.

As for `CCCCCCCCCCCCCCCCCCNC(=O)Oc1c(O)cc(C(=O)O[C@@H]2Cc3c(O)cc(O)cc3O[C@@H]2c2cc(O)c(O)c(O)c2)cc1O`, the IC50 amounted to 24.6 µM in assay [2] and 22.1 µM in assay [3].

Take `CCCCCCCCOC(=O)c1cc(O)c(O)c(O)c1` [OCTYL_GALLATE]: the figures for the IC50 in assay [2] and in assay [3] were 18.6 µM and 188 µM, respectively.

Turning to `CCCCCCCCSCc1c(O)c(CSCCCCCCCC)c2c(c1O)[C@H](SCCCCCCCC)[C@@H](OC(=O)c1cc(O)c(O)c(O)c1)[C@@H](c1cc(O)c(O)c(O)c1)O2`, the IC50 was found to be 135 µM in assay [2] and 19.4 µM in assay [3].

As to `CCCCCCCCSCc1c(O)c(CSCCCCCCCC)c2c(c1O)C[C@@H](OC(=O)c1cc(O)c(O)c(O)c1)[C@@H](c1cc(O)c(O)c(O)c1)O2`, the IC50 in assay [2] was 7.9 µM; in assay [3], 60 µM.

For the compound `O=C(O[C@@H]1Cc2c(O)c(CSCc3ccccc3)c(O)c(CSCc3ccccc3)c2O[C@@H]1c1cc(O)c(O)c(O)c1)c1cc(O)c(O)c(O)c1`, the IC50 in assay [2] amounted to 9.6 µM; in assay [3], 432 µM.

On to `O=C(O[C@@H]1Cc2c(O)cc(O)cc2O[C@@H]1c1cc(O)c(O)c(O)c1)c1cc(O)c(O)c(O)c1` [EPIGALOCATECHIN GALLATE], for which the values for the IC50 in assay [2] and in assay [3] were 20.8 µM and above 500 µM, respectively.

In the case of `COC(=O)CSCc1c(O)c(CSCC(=O)OC)c2c(c1O)C[C@@H](OC(=O)c1cc(O)c(O)c(O)c1)[C@@H](c1cc(O)c(O)c(O)c1)O2`, the IC50 in assay [2] was 12 µM; in assay [3], above 500 µM.

With `CCCCCCCCCCCCCCCCSCc1c(O)c(CSCCCCCCCCCCCCCCCC)c2c(c1O)C[C@@H](OC(=O)c1cc(O)c(O)c(O)c1)[C@@H](c1cc(O)c(O)c(O)c1)O2`, in assay [1], the concentration for half-maximal inhibition (IC50) result is “No effect”.

`Cc1c(C)c2c(c(C)c1O)CC[C@@](C)(CCC[C@H](C)CCC[C@H](C)CCCC(C)C)O2` [ALPHA-TOCOPHEROL]: the IC50 in assay [2] was 40.3 µM; in assay [3] it was 5.9 µM.
